Reference: ChEMBL document CHEMBL1629431, “Synthesis and antitumor activity of some 2, 3-disubstituted quinazolin-4(3H)-ones and 4, 6- disubstituted- 1, 2, 3, 4-tetrahydroquinazolin-2H-ones” (2010)

What was measured:
Format in all cases: functional
A549 = assay: Growth inhibition of human A549 cells at 10 uM after 48 hrs by coulter counter method; settings: A549, 48 h, read-out: GI
How it was run: (§1)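 Single high-dose NCI 60-cell-line panel screen across nine tumor subpanels. Test solutions (0.2 mL) were added in duplicate to wells holding 1.8 mL of culture at 6 × 10⁴ cells/mL. Controls got PBS and DMSO at identical dilutions. Incubation was 48 h at 37 °C in humidified 5% CO₂. Cells were diluted 10-fold in saline, Coulter-counted and dilution-corrected. Results were expressed as percent growth inhibition versus control.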

SN12C = assay: Growth inhibition of human SN12C cells at 10 uM after 48 hrs by coulter counter method; settings: read-out: GI; how it was run: as §1
MDA-MB-231 = assay: Growth inhibition of human MDA-MB-231 cells at 10 uM after 48 hrs by coulter counter method; settings: MDA-MB-231, 48 h, read-out: GI; how it was run: as §1
UO-31 = assay: Growth inhibition of human UO31 cells at 10 uM after 48 hrs by coulter counter method; settings: UO-31, 48 h, read-out: GI; how it was run: as §1
SF-539 = assay: Growth inhibition of human SF539 cells at 10 uM after 48 hrs by coulter counter method; settings: SF-539, 48 h, read-out: GI; how it was run: as §1
CCRF-CEM = assay: Growth inhibition of human CCRF-CEM cells at 10 uM after 48 hrs by coulter counter method; settings: read-out: GI; how it was run: as §1
SNB-75 = assay: Growth inhibition of human SNB75 cells at 10 uM after 48 hrs by coulter counter method; settings: SNB-75, 48 h, read-out: GI; how it was run: as §1
BT-549 = assay: Growth inhibition of human BT549 cells at 10 uM after 48 hrs by coulter counter method; settings: BT-549, 48 h, read-out: GI; how it was run: as §1
NCI-H226 = assay: Growth inhibition of human NCI-H226 cells at 10 uM after 48 hrs by coulter counter method; settings: NCI-H226, 48 h, read-out: GI; how it was run: as §1
MDA-MB-468 = assay: Growth inhibition of human MDA-MB-468 cells at 10 uM after 48 hrs by coulter counter method; settings: MDA-MB-468, 48 h, read-out: GI; how it was run: as §1
786-0 = assay: Growth inhibition of human 786-0 cells at 10 uM after 48 hrs by coulter counter method; settings: 786-0, 48 h, read-out: GI; how it was run: as §1
HT-29 = assay: Growth inhibition of human HT-29 cells at 10 uM after 48 hrs by coulter counter method; settings: HT-29, 48 h, read-out: GI; how it was run: as §1
CAKI-1 = assay: Growth inhibition of human Caki1 cells at 10 uM after 48 hrs by coulter counter method; settings: CAKI-1, 48 h, read-out: GI; how it was run: as §1
UACC-62 = assay: Growth inhibition of human UACC62 cells at 10 uM after 48 hrs by coulter counter method; settings: UACC-62, 48 h, read-out: GI; how it was run: as §1
SK-OV-3 = assay: Growth inhibition of human SKOV3 cells at 10 uM after 48 hrs by coulter counter method; settings: SK-OV-3, 48 h, read-out: GI; how it was run: as §1
K562 = assay: Growth inhibition of human K562 cells at 10 uM after 48 hrs by coulter counter method; settings: K562, 48 h, read-out: GI; how it was run: as §1
MCF7 = assay: Growth inhibition of human MCF7 cells at 10 uM after 48 hrs by coulter counter method; settings: MCF7, 48 h, read-out: GI; how it was run: as §1
IGROV-1 = assay: Growth inhibition of human IGROV1 cells at 10 uM after 48 hrs by coulter counter method; settings: IGROV-1, 48 h, read-out: GI; how it was run: as §1
SF-268 = assay: Growth inhibition of human SF268 cells at 10 uM after 48 hrs by coulter counter method; settings: SF-268, 48 h, read-out: GI; how it was run: as §1
PC-3 = assay: Growth inhibition of human PC3 cells at 10 uM after 48 hrs by coulter counter method; settings: PC-3, 48 h, read-out: GI; how it was run: as §1
SR = assay: Growth inhibition of human SR cells at 10 uM after 48 hrs by coulter counter method; settings: read-out: GI; how it was run: as §1
M14 = assay: Growth inhibition of human M14 cells at 10 uM after 48 hrs by coulter counter method; settings: M14, 48 h, read-out: GI; how it was run: as §1
SK-MEL-2 = assay: Growth inhibition of human SK-MEL-2 cells at 10 uM after 48 hrs by coulter counter method; settings: SK-MEL-2, 48 h, read-out: GI; how it was run: as §1
NCI-H23 = assay: Growth inhibition of human NCI-H23 cells at 10 uM after 48 hrs by coulter counter method; settings: NCI-H23, 48 h, read-out: GI; how it was run: as §1
COLO 205 = assay: Growth inhibition of human COLO205 cells at 10 uM after 48 hrs by coulter counter method; settings: COLO 205, 48 h, read-out: GI; how it was run: as §1
T47D = assay: Growth inhibition of human T47D cells at 10 uM after 48 hrs by coulter counter method; settings: read-out: GI; how it was run: as §1
MOLT-4 = assay: Growth inhibition of human MOLT4 cells at 10 uM after 48 hrs by coulter counter method; settings: MOLT-4, 48 h, read-out: GI; how it was run: as §1
HOP-92 = assay: Growth inhibition of human HOP92 cells at 10 uM after 48 hrs by coulter counter method; settings: HOP-92, 48 h, read-out: GI; how it was run: as §1
OVCAR-8 = assay: Growth inhibition of human OVCAR8 cells at 10 uM after 48 hrs by coulter counter method; settings: OVCAR-8, 48 h, read-out: GI; how it was run: as §1
U-251 = assay: Growth inhibition of human U251 cells at 10 uM after 48 hrs by coulter counter method; settings: U-251, 48 h, read-out: GI; how it was run: as §1
HL-60(TB) = assay: Growth inhibition of human HL-60(TB) cells at 10 uM after 48 hrs by coulter counter method; settings: HL-60, 48 h, read-out: GI
How it was run: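 Part of the NCI 60-cell-line single-high-dose panel. Cells were seeded at 6 × 10⁴ cells/mL with test solution in duplicate wells, alongside PBS/DMSO controls at identical dilutions. Plates were held 48 h at 37 °C in a humidified 5% CO₂ incubator. Cells were then diluted 10-fold in saline and counted by Coulter counter, with counts corrected for dilution. Results are percent growth of treated cells, reported as GI %.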

HCT-116 = assay: Growth inhibition of human HCT116 cells at 10 uM after 48 hrs by coulter counter method; settings: HCT-116, 48 h, read-out: GI; how it was run: as §1
NCI-H522 = assay: Growth inhibition of human NCI-H522 cells at 10 uM after 48 hrs by coulter counter method; settings: NCI-H522, 48 h, read-out: GI; how it was run: as §1
KM12 = assay: Growth inhibition of human KM12 cells at 10 uM after 48 hrs by coulter counter method; settings: KM12, 48 h, read-out: GI; how it was run: as §1
SK-MEL-28 = assay: Growth inhibition of human SK-MEL-28 cells at 10 uM after 48 hrs by coulter counter method; settings: SK-MEL-28, 48 h, read-out: GI; how it was run: as §1
[1] = Growth inhibition of human Hs 578T cells at 10 uM after 48 hrs by coulter counter method; settings: read-out: GI; how it was run: as §1
OVCAR-4 = assay: Growth inhibition of human OVCAR4 cells at 10 uM after 48 hrs by coulter counter method; settings: OVCAR-4, 48 h, read-out: GI; how it was run: as §1

Row | Compound | inhibition of growth at 10 µM (A549) | inhibition of growth at 10 µM (SN12C) | inhibition of growth at 10 µM (MDA-MB-231) | inhibition of growth at 10 µM (UO-31) | inhibition of growth at 10 µM (SF-539) | inhibition of growth at 10 µM (CCRF-CEM) | inhibition of growth at 10 µM (SNB-75) | inhibition of growth at 10 µM (BT-549) | inhibition of growth at 10 µM (NCI-H226) | inhibition of growth at 10 µM (MDA-MB-468) | inhibition of growth at 10 µM (786-0) | inhibition of growth at 10 µM (HT-29) | inhibition of growth at 10 µM (CAKI-1) | inhibition of growth at 10 µM (UACC-62) | inhibition of growth at 10 µM (SK-OV-3) | inhibition of growth at 10 µM (K562) | inhibition of growth at 10 µM (MCF7) | inhibition of growth at 10 µM (IGROV-1) | inhibition of growth at 10 µM (SF-268) | inhibition of growth at 10 µM (PC-3) | other results
1 | NS(=O)(=O)c1ccc(Nc2nc3ccccc3c(=O)n2-c2ccc(Cl)cc2)cc1 | 30% | 30% | 30% | 30% | 30% | 30% | 30% | 30% | 30% | 30% | 30% | 30% | 30% | 30% | 30% | 34.3% | 30% | 30% | 30% | 30% | inhibition of growth at 10 µM (SR): 30.2%; inhibition of growth at 10 µM (M14): 30%; inhibition of growth at 10 µM (SK-MEL-2): 30%; inhibition of growth at 10 µM (NCI-H23): 30%; inhibition of growth at 10 µM (COLO 205): 30%; inhibition of growth at 10 µM (T47D): 30%; inhibition of growth at 10 µM (MOLT-4): 38.1%; inhibition of growth at 10 µM (HOP-92): 30%; inhibition of growth at 10 µM (OVCAR-8): 30%; inhibition of growth at 10 µM (U-251): 30%; inhibition of growth at 10 µM (HL-60(TB)): 30%; inhibition of growth at 10 µM (HCT-116): 33.6%; inhibition of growth at 10 µM (NCI-H522): 30%; inhibition of growth at 10 µM (KM12): 30%; inhibition of growth at 10 µM (SK-MEL-28): 30%; inhibition of growth at 10 µM [1]: 30%; inhibition of growth at 10 µM (OVCAR-4): 30%
2 | COc1ccc(-n2c(Nc3ccc(S(N)(=O)=O)cc3)nc3ccccc3c2=O)cc1 | 30% | 30% | 30% | 30% | 30% | 30% | 30% | 30% | 30% | 37.5% | 30% | 30% | 30% | 30% | 30% | 47.1% | 30% | 30% | 30% | 30% | inhibition of growth at 10 µM (SR): 30%; inhibition of growth at 10 µM (M14): 30%; inhibition of growth at 10 µM (SK-MEL-2): 30%; inhibition of growth at 10 µM (NCI-H23): 30%; inhibition of growth at 10 µM (COLO 205): 30%; inhibition of growth at 10 µM (T47D): 30%; inhibition of growth at 10 µM (MOLT-4): 30%; inhibition of growth at 10 µM (HOP-92): 30%; inhibition of growth at 10 µM (OVCAR-8): 30%; inhibition of growth at 10 µM (U-251): 30%; inhibition of growth at 10 µM (HL-60(TB)): 30%; inhibition of growth at 10 µM (HCT-116): 36.7%; inhibition of growth at 10 µM (NCI-H522): 30%; inhibition of growth at 10 µM (KM12): 30%; inhibition of growth at 10 µM (SK-MEL-28): 30%; inhibition of growth at 10 µM [1]: 30%; inhibition of growth at 10 µM (OVCAR-4): 30%
3 | O=C1Nc2ccc(C(=O)Nc3ccccn3)cc2C(c2ccc(Cl)cc2)N1 (stereo unspecified) | 30% | 30% | 30% | 41.8% | 30% | 30% | 30% | 31.8% | 30% | 30% | 30% | 37.4% | 30% | 30% | 30% | 30% | 39.2% | 30% | 30% | 32.9% | inhibition of growth at 10 µM (SR): 30%; inhibition of growth at 10 µM (M14): 30%; inhibition of growth at 10 µM (SK-MEL-2): 30%; inhibition of growth at 10 µM (NCI-H23): 30.4%; inhibition of growth at 10 µM (COLO 205): 30%; inhibition of growth at 10 µM (T47D): 44.9%; inhibition of growth at 10 µM (MOLT-4): 33.9%; inhibition of growth at 10 µM (HOP-92): 30%; inhibition of growth at 10 µM (OVCAR-8): 30%; inhibition of growth at 10 µM (U-251): 30%; inhibition of growth at 10 µM (HL-60(TB)): 30%; inhibition of growth at 10 µM (HCT-116): 39.8%; inhibition of growth at 10 µM (NCI-H522): 30%; inhibition of growth at 10 µM (KM12): 30%; inhibition of growth at 10 µM (SK-MEL-28): 30%; inhibition of growth at 10 µM [1]: 30%; inhibition of growth at 10 µM (OVCAR-4): 30%
